# Results reported in ChEMBL document CHEMBL3808334, “Synthesis and in vitro evaluation of novel triazine analogues as anticancer agents and their interaction studies with bovine serum albumin” (Eur J Med Chem, 2016).
# Key:
# Assay type in all cases: functional
# [1] = Growth inhibition of human HOP92 cells assessed as cell growth at 10^-6 M incubated for 48 hrs by sulforhodamine B assay; details: HOP-92, 48 h, read-out: Activity
# [2] = Growth inhibition of human SF295 cells assessed as cell growth at 10^-4 M incubated for 48 hrs by sulforhodamine B assay; details: SF-295, 48 h, read-out: Activity
# T47D = assay: Growth inhibition of human T47D cells incubated for 48 hrs by sulforhodamine B assay
# Summary of the method: (§1)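 Cells were plated at 5,000–40,000 per well according to doubling time and preincubated 24 h at 37 °C in 5% CO2; time-zero plates were then TCA-fixed. Five concentrations (10-fold or ½-log dilutions, DMSO stock) were incubated 48 h. Cells were TCA-fixed, stained with 0.4% SRB and read at 515 nm. GI50 was taken where [(Ti−Tz)/(C−Tz)]×100 = 50.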
# A498 = assay: Growth inhibition of human A498 cells assessed as cell growth at 10^-5 M incubated for 48 hrs by sulforhodamine B assay; details: A498, 48 h, read-out: Activity
# Summary of the method: (§2)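 Five-dose assay: five concentrations from 10-fold or ½-log serial dilutions. Cells are plated at 5,000–40,000 per well according to doubling time, grown 24 h, then exposed 48 h at 37 °C, 5% CO₂. Fixed with cold 50% TCA (final addition) for 60 min at 4 °C and stained with 0.4% SRB in 1% acetic acid. Bound dye is solubilized in 10 mM Tris base and read at 515 nm. GI₅₀ is where [(Ti−Tz)/(C−Tz)]×100 = 50, with a time-zero plate as Tz.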
# [3] = Growth inhibition of human BT549 cells assessed as cell growth at 10 uM incubated for 48 hrs by sulforhodamine B assay; details: BT-549, 48 h, read-out: Activity
# Summary of the method: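 One-dose screen at 10 µM final. Cells are plated at 5,000–40,000 per well according to doubling time and preincubated 24 h at 37 °C, 5% CO₂. Compound (DMSO stock diluted in medium with 50 µg/ml gentamicin) is then added for 48 h. Growth percent is read by sulforhodamine B staining, absorbance at 515 nm.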
# [4] = Growth inhibition of human SW620 cells assessed as cell growth at 10 uM incubated for 48 hrs by sulforhodamine B assay; details: SW-620, 48 h, read-out: Activity
# [5] = Growth inhibition of human HCT116 cells assessed as cell growth at 10^-5 M incubated for 48 hrs by sulforhodamine B assay; details: HCT-116, 48 h, read-out: Activity
# Summary of the method: (§3)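 Cells seeded at 5,000–40,000/well according to doubling time and preincubated 24 h at 37 °C, 5% CO2. Time-zero plates were TCA-fixed. DMSO concentrate was diluted in medium with 50 µg/ml gentamicin to give five concentrations (10-fold or ½ log steps), then exposed 48 h. Cells were TCA-fixed, stained with 0.4% SRB and read at 515 nm. Percent growth was taken against time-zero and control; GI50, TGI and LC50 derived.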
# [6] = Growth inhibition of human MOLT4 cells assessed as cell growth at 10^-8 M incubated for 48 hrs by sulforhodamine B assay; details: MOLT-4, 48 h, read-out: Activity
# [7] = Growth inhibition of human BT549 cells assessed as cell growth at 10^-7 M incubated for 48 hrs by sulforhodamine B assay; details: BT-549, 48 h, read-out: Activity; summary of the method: as §2
# [8] = Growth inhibition of human COLO205 cells incubated for 48 hrs by sulforhodamine B assay; details: COLO 205, 48 h; summary of the method: as §3
# [9] = Growth inhibition of human renal cancer cells incubated for 48 hrs by sulforhodamine B assay; details: Cancer cell lines; for CC50: read-out: LC50 (the source's name)
# CCRF-CEM = assay: Growth inhibition of human CCRF-CEM cells incubated for 48 hrs by sulforhodamine B assay
# Summary of the method: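 Leukemia line in the five-dose format: five concentrations from 10-fold or ½-log serial dilutions. Plated at 5,000–40,000 cells per well, preincubated 24 h, then compound added for 48 h at 37 °C, 5% CO₂. Sulforhodamine B absorbance read at 515 nm. Growth is computed against time-zero (Tz) and control (C) readings; GI₅₀ is where [(Ti−Tz)/(C−Tz)]×100 = 50.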
# [10] = Growth inhibition of human HOP62 cells assessed as cell growth at 10^-5 M incubated for 48 hrs by sulforhodamine B assay; details: HOP-62, 48 h, read-out: Activity
# [11] = Growth inhibition of human SW620 cells assessed as cell growth at 10^-8 M incubated for 48 hrs by sulforhodamine B assay; details: SW-620, 48 h, read-out: Activity
# SN12C = assay: Growth inhibition of human SN12C cells incubated for 48 hrs by sulforhodamine B assay; details: for CC50: read-out: pLC50 (the source's name) (converted); summary of the method: as §1
# NCI-H226 = assay: Growth inhibition of human NCI-H226 cells assessed as cell growth at 10^-6 M incubated for 48 hrs by sulforhodamine B assay; details: NCI-H226, 48 h, read-out: Activity
# NCI-H23 = assay: Growth inhibition of human NCI-H23 cells incubated for 48 hrs by sulforhodamine B assay; details: NCI-H23, 48 h; summary of the method: as §1
# [12] = Growth inhibition of human OVCAR4 cells assessed as cell growth at 10^-7 M incubated for 48 hrs by sulforhodamine B assay; details: OVCAR-4, 48 h, read-out: Activity
# 786-0 = assay: Growth inhibition of human 786-0 cells incubated for 48 hrs by sulforhodamine B assay; details: 786-0, 48 h; summary of the method: as §2
# KM12 [13] = assay: Growth inhibition of human KM12 cells assessed as cell growth at 10^-4 M incubated for 48 hrs by sulforhodamine B assay; details: KM12, 48 h, read-out: Activity
# [14] = Growth inhibition of human RXF393 cells assessed as cell growth at 10 uM incubated for 48 hrs by sulforhodamine B assay; details: RXF 393, 48 h, read-out: Activity
# [15] = Growth inhibition of human Caki1 cells assessed as cell growth at 10^-4 M incubated for 48 hrs by sulforhodamine B assay; details: CAKI-1, 48 h, read-out: Activity; summary of the method: as §3
# KM12 [16] = assay: Growth inhibition of human KM12 cells assessed as cell growth at 10^-5 M incubated for 48 hrs by sulforhodamine B assay; details: KM12, 48 h, read-out: Activity
# [17] = read-out: LC50 (the source's name)
# [18] = read-out: pLC50 (the source's name) (converted)
smiles,measurement,setting,value
c1ccc(-c2nc(Nc3ccc(-c4nc5ccccc5[nH]4)cc3)nc(N3CCOCC3)n2)cc1,growth at 1 µM,[1],70%
same,growth at 100 µM,[2],-71%
same,GI50,T47D; read-out: GI50,1.62 µM
same,CC50,T47D; [17],9.02 µM
same,TGI,T47D; read-out: TGI,3.82 µM
same,GI50,T47D; read-out: pGI50 (converted),1.62 µM
same,CC50,T47D; [18],9.12 µM
same,TGI,T47D; read-out: pTGI (converted),3.8 µM
same,growth at 10 µM,A498,-76%
same,growth at 10 µM,[3],33.6%
same,growth at 10 µM,[4],-82.9%
same,growth at 10 µM,[5],-61%
same,growth at 0.01 µM,[6],96%
same,growth at 0.1 µM,[7],100%
same,GI50,[8]; read-out: GI50,1.41 µM
same,LC50,[8]; read-out: LC50,6.92 µM
same,TGI,[8]; read-out: TGI,3.13 µM
same,GI50,[8]; read-out: pGI50 (converted),1.41 µM
same,LC50,[8]; read-out: pLC50 (converted),6.92 µM
same,TGI,[8]; read-out: pTGI (converted),3.16 µM
same,GI50,[9],1.2 µM
same,TGI,[9],2.72 µM
same,CC50,[9],6.27 µM
same,GI50,CCRF-CEM; read-out: GI50,0.544 µM
same,CC50,CCRF-CEM; [17],> 100 µM
same,TGI,CCRF-CEM; read-out: TGI,3.12 µM
same,GI50,CCRF-CEM; read-out: pGI50 (converted),0.55 µM
same,CC50,CCRF-CEM; [18],> 100 µM
same,TGI,CCRF-CEM; read-out: pTGI (converted),3.09 µM
same,growth at 10 µM,[10],-74%
same,growth at 0.01 µM,[11],98%
same,LC50 (50% lethal concentration),SN12C,8.47 µM
same,GI50,SN12C; read-out: GI50,1.74 µM
same,TGI,SN12C; read-out: TGI,3.83 µM
same,GI50,SN12C; read-out: pGI50 (converted),1.74 µM
same,CC50,SN12C,8.51 µM
same,TGI,SN12C; read-out: pTGI (converted),3.8 µM
same,growth at 1 µM,NCI-H226,117%
same,GI50,NCI-H23; read-out: GI50,2.07 µM
same,CC50,NCI-H23; [17],68.7 µM
same,TGI,NCI-H23; read-out: TGI,4.78 µM
same,GI50,NCI-H23; read-out: pGI50 (converted),2.09 µM
same,CC50,NCI-H23; [18],69.2 µM
same,TGI,NCI-H23; read-out: pTGI (converted),4.79 µM
same,growth at 0.1 µM,[12],103%
same,GI50,786-0; read-out: GI50,0.257 µM
same,CC50,786-0; [17],4.06 µM
same,TGI,786-0; read-out: TGI,1.25 µM
same,GI50,786-0; read-out: pGI50 (converted),0.257 µM
same,CC50,786-0; [18],4.07 µM
same,TGI,786-0; read-out: pTGI (converted),1.26 µM
same,growth at 100 µM,KM12 [13],-86%
same,growth at 10 µM,[14],-75.1%
same,growth at 100 µM,[15],-100%
same,growth at 10 µM,KM12 [16],-84%
Fc1ccc(-c2nc(Nc3ccc(-c4nc5ccccc5[nH]4)cc3)nc(N3CCOCC3)n2)cc1,growth at 1 µM,[1],90%
same,growth at 100 µM,[2],-35%
same,GI50,T47D; read-out: GI50,1.88 µM
same,TGI,T47D; read-out: TGI,4.32 µM
same,GI50,T47D; read-out: pGI50 (converted),1.86 µM
same,TGI,T47D; read-out: pTGI (converted),4.37 µM
same,growth at 10 µM,A498,-60%
same,growth at 10 µM,[3],5.16%
same,growth at 10 µM,[4],3.57%
same,growth at 10 µM,[5],-84%
same,growth at 0.01 µM,[6],98%
same,growth at 0.1 µM,[7],97%
same,GI50,[8]; read-out: GI50,1.92 µM
same,LC50,[8]; read-out: LC50,9.23 µM
same,TGI,[8]; read-out: TGI,4.21 µM
same,GI50,[8]; read-out: pGI50 (converted),1.91 µM
same,LC50,[8]; read-out: pLC50 (converted),9.33 µM
same,TGI,[8]; read-out: pTGI (converted),4.17 µM
same,GI50,[9],2.03 µM
same,TGI,[9],7.36 µM
same,CC50,[9],7.83 µM
same,GI50,CCRF-CEM; read-out: GI50,3.11 µM
same,CC50,CCRF-CEM; [17],> 100 µM
same,TGI,CCRF-CEM; read-out: TGI,> 100 µM
same,GI50,CCRF-CEM; read-out: pGI50 (converted),3.09 µM
same,CC50,CCRF-CEM; [18],> 100 µM
same,TGI,CCRF-CEM; read-out: pTGI (converted),> 100 µM
same,growth at 10 µM,[10],-34%
same,growth at 0.01 µM,[11],97%
same,LC50 (50% lethal concentration),SN12C,> 100 µM
same,GI50,SN12C; read-out: GI50,3.19 µM
same,TGI,SN12C; read-out: TGI,23 µM
same,GI50,SN12C; read-out: pGI50 (converted),3.16 µM
same,CC50,SN12C,> 100 µM
same,TGI,SN12C; read-out: pTGI (converted),22.9 µM
same,growth at 1 µM,NCI-H226,113%
same,GI50,NCI-H23; read-out: GI50,2.57 µM
same,CC50,NCI-H23; [17],> 100 µM
same,TGI,NCI-H23; read-out: TGI,9.9 µM
same,GI50,NCI-H23; read-out: pGI50 (converted),2.57 µM
same,CC50,NCI-H23; [18],> 100 µM
same,TGI,NCI-H23; read-out: pTGI (converted),10 µM
same,growth at 0.1 µM,[12],104%
same,GI50,786-0; read-out: GI50,1.44 µM
same,CC50,786-0; [17],7.24 µM
same,TGI,786-0; read-out: TGI,3.23 µM
same,GI50,786-0; read-out: pGI50 (converted),1.45 µM
same,CC50,786-0; [18],7.24 µM
same,TGI,786-0; read-out: pTGI (converted),3.24 µM
same,growth at 100 µM,KM12 [13],-37%
same,growth at 10 µM,[14],-67.5%
same,growth at 100 µM,[15],-29%
same,growth at 10 µM,KM12 [16],-28%
